Test results: ChEMBL document CHEMBL1649179, “Pharmacokinetics of LB80331 and LB80317 following oral administration of LB80380, a new antiviral agent for chronic hepatitis B (CHB), in healthy adult subjects, CHB patients, and mice” (Antimicrob Agents Chemother, 2009)

Key:
Homo sapiens [1] = assay: Oral clearance in chronic hepatitis B virus infected patient assessed as (1-((2-amino-9H-purin-9-yl)methyl)cyclopropoxy)me at 60 mg, po qd for 4 weeks by LC-MS analysis; type: ADME, organism-based; details: in vivo, 672 h
How it was run: (§1)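 Oral LB80380 was given once daily for 4 weeks to CHB patients. Plasma LB80331 was quantified by validated LC-MS/MS after protein precipitation, with stable-isotope internal standard, at baseline and steady state (weeks 2–4), 0–24 h postdose. Noncompartmental CL/F was calculated as dose (adjusted for LB80380/LB80331 molecular weights) divided by AUC (AUC0-∞ single dose; AUC0-24 steady state).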

Liver [2] = assay: Tmax in CD-1 mouse liver assessed as di- and triphosphates of (1-((2-amino-9H-purin-9-yl)methyl)cyclopropoxy)me at 30 mg/kg, po administered as single dose by LC-MS analysis; type: ADME, organism-based; design: dose 30 mg/kg, route oral; details: in vivo
How it was run: (§2)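 Male CD-1 mice received 30 mg/kg orally in 100% PEG 400. Plasma and snap-frozen liver were taken from 3 mice per time point at 1, 2, 4, 6, 10, 24 and 36 h. Samples were extracted with perchloric acid and neutralized with ammonium bicarbonate. Free LB80331/LB80317 was measured directly by LC-MS/MS; total, including di- and triphosphates, was measured after calf intestinal phosphatase treatment.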

Homo sapiens [3] = assay: Tmax in high fat diet fed healthy human assessed as (1-((2-amino-9H-purin-9-yl)methyl)cyclopropoxy)me assessed as (1-((2-amino-9H-purin-9-yl)methyl)cyclopropoxy)me at 60 mg, po administered as single dose by LC-MS analysis; type: ADME, organism-based; details: in vivo
How it was run: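 Healthy subjects received a single oral 60-mg dose after a high-fat breakfast or after an overnight fast. Plasma LB80331 was assayed by validated LC-MS/MS (LLOQ 5 ng/ml; intra- and interassay precision and accuracy <10%). Tmax was obtained by noncompartmental analysis.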

Liver [4] = assay: Tmax in CD-1 mouse liver assessed as (1-((2-amino-9H-purin-9-yl)methyl)cyclopropoxy)me at 30 mg/kg, po administered as single dose by LC-MS analysis; type: ADME, organism-based; design: dose 30 mg/kg, route oral; details: in vivo; how it was run: as §2
Liver [5] = assay: Half life in CD-1 mouse liver assessed as di- and triphosphates of (1-((2-amino-9H-purin-9-yl)methyl)cyclopropoxy)me at 30 mg/kg, po administered as single dose by LC-MS analysis; type: ADME, organism-based; design: dose 30 mg/kg, route oral; details: in vivo
How it was run: (§3)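 Male CD-1 mice given a single oral dose in 100% PEG 400. Samples extracted with perchloric acid and neutralized with ammonium bicarbonate. One aliquot assayed for the free analyte; the other treated with calf intestinal phosphatase to give the total including di-/triphosphates. Analysis by LC-MS/MS.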

Homo sapiens [6] = assay: Tmax in chronic hepatitis B virus infected patient assessed as (1-((2-amino-9H-purin-9-yl)methyl)cyclopropoxy)me at 60 mg, po administered as single dose by LC-MS analysis; type: ADME, organism-based; details: in vivo
How it was run: (§4)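 Daily oral LB80380 was given to CHB patients over 4 weeks. Blood was drawn on day 1 and at steady state (weeks 2–4), predose and 0.5–24 h postdose. Plasma LB80331 (LLOQ 5 ng/ml) and LB80317 (LLOQ 10 ng/ml) were measured by LC-MS/MS after protein-precipitation extraction. Tmax was taken by noncompartmental analysis.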

Homo sapiens [7] = assay: Cmax in chronic hepatitis B virus infected patient assessed as (1-((2-amino-9H-purin-9-yl)methyl)cyclopropoxy)me at 240 mg, po qd for 4 weeks by LC-MS analysis; type: ADME, organism-based; design: dose 240 mg, route oral; details: in vivo, 672 h
How it was run: (§5)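 CHB patients, oral once daily for 4 weeks. Plasma sampled at steady state (weeks 2–4), predose and at 0.5, 1, 2, 3, 4, 6, 8 and 24 h postdose. LB80331 measured by validated LC-MS/MS (LLOQ 5 ng/ml) after protein precipitation with a stable-isotope internal standard. Cmax by noncompartmental analysis.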

Homo sapiens [8] = assay: Cmax in chronic hepatitis B virus infected patient assessed as (1-((2-amino-9H-purin-9-yl)methyl)cyclopropoxy)me at 60 mg, po qd for 4 weeks by LC-MS analysis; type: ADME, organism-based; design: dose 60 mg, route oral; details: in vivo, 672 h; how it was run: as §5
Liver [9] = assay: AUC (0 to infinity) in CD-1 mouse liver assessed as di- and triphosphates of (1-((2-amino-9H-purin-9-yl)methyl)cyclopropoxy)me at 30 mg/kg, po administered as single dose by LC-MS analysis; type: ADME, organism-based; design: time infinity, dose 30 mg/kg, route oral; details: in vivo; how it was run: as §3
Homo sapiens [10] = assay: Half life in chronic hepatitis B virus infected patient assessed as (1-((2-amino-9H-purin-9-yl)methyl)cyclopropoxy)me at 120 mg, po qd for 4 weeks by LC-MS analysis; type: ADME, organism-based; details: in vivo, 672 h
How it was run: (§6)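 CHB patients given LB80380 orally once daily for 4 weeks. Plasma was sampled on day 1 and at steady state (weeks 2–4), predose and 0.5, 1, 2, 3, 4, 6, 8 and 24 h postdose. LB80331 was measured by validated LC-MS/MS (LLOQ 5 ng/ml). Terminal-phase apparent t1/2 came from noncompartmental analysis and was flagged if extrapolated AUC exceeded 20% of AUC0-24.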

Liver [11] = assay: Cmax in CD-1 mouse liver assessed as di- and triphosphates of (1-((2-amino-9H-purin-9-yl)methyl)cyclopropoxy)me at 30 mg/kg, po administered as single dose by LC-MS analysis; type: ADME, organism-based; design: dose 30 mg/kg, route oral; details: in vivo; how it was run: as §3
Homo sapiens [12] = assay: Cmax in fasted healthy human assessed as (1-((2-amino-9H-purin-9-yl)methyl)cyclopropoxy)me at 60 mg, po administered as single dose by LC-MS analysis; type: ADME, organism-based; design: dose 60 mg, route oral; details: in vivo
How it was run: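 Healthy subjects given a single oral dose after an overnight fast or after a high-fat breakfast. Plasma LB80331 measured by validated LC-MS/MS (LLOQ 5 ng/ml) after protein precipitation. Cmax by noncompartmental analysis.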

Homo sapiens [13] = assay: Half life in chronic hepatitis B virus infected patient assessed as (1-((2-amino-9H-purin-9-yl)methyl)cyclopropoxy)me at 60 mg, po qd for 4 weeks by LC-MS analysis; type: ADME, organism-based; details: in vivo, 672 h; how it was run: as §6
Homo sapiens [14] = assay: Cmax in chronic hepatitis B virus infected patient assessed as (1-((2-amino-9H-purin-9-yl)methyl)cyclopropoxy)me at 30 mg, po administered as single dose by LC-MS analysis; type: ADME, organism-based; design: dose 30 mg, route oral; details: in vivo
How it was run: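 CHB patients (HBsAg/HBeAg positive), six per dose cohort, given a first oral dose on day 1. Plasma sampled at baseline. Analysis by validated LC-MS/MS after protein precipitation with a stable-isotope internal standard; LLOQ 5 ng/ml for LB80331. Noncompartmental analysis gives Cmax and AUC0-∞.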

Plasma = assay: AUC (0 to 36 hrs) in CD-1 mouse plasma assessed as (1-((2-amino-9H-purin-9-yl)methyl)cyclopropoxy)me at 30 mg/kg, po administered as single dose by LC-MS analysis; type: ADME, organism-based; design: time < 36 hr, dose 30 mg/kg, route oral; details: in vivo; how it was run: as §3
Homo sapiens [15] = assay: Tmax in chronic hepatitis B virus infected patient assessed as (1-((2-amino-9H-purin-9-yl)methyl)cyclopropoxy)me at 240 mg, po qd for 4 weeks by LC-MS analysis; type: ADME, organism-based; details: in vivo, 672 h; how it was run: as §4
Homo sapiens [16] = assay: Ratio of AUC (0 to infinity) in high fat diet fed healthy human to AUC (0 to infinity) in fasted healthy human assessed as (1-((2-amino-9H-purin-9-yl)methyl)cyclopropoxy)me at 60 mg, po administered as single dose by LC-MS analysis; details: in vivo
Homo sapiens [17] = assay: Oral clearance in chronic hepatitis B virus infected patient assessed as (1-((2-amino-9H-purin-9-yl)methyl)cyclopropoxy)me at 120 mg, po administered as single dose by LC-MS analysis; type: ADME, organism-based; details: in vivo; how it was run: as §1

Structure (SMILES): Nc1ncc2ncn(CC3(OCP(=O)(O)O)CC3)c2n1 [BESIFOVIR]
- CL/F (Homo sapiens [1]): 273 mL/min
- Tmax (Liver [2]): 1 h
- Tmax (Homo sapiens [3]): 4 h
- Tmax (Liver [4]): 1 h
- t1/2 (Liver [5]): 3.2 h
- Tmax (Homo sapiens [6]): 2 h
- Cmax (Homo sapiens [7]): 1164 ng/mL
- Cmax (Homo sapiens [8]): 362 ng/mL
- AUC (Liver [9]): 64 µM·h
- t1/2 (Homo sapiens [10]): 3.1 h
- Cmax (Liver [11]): 17 µM
- Cmax (Homo sapiens [12]): 286 ng/mL
- t1/2 (Homo sapiens [13]): 3 h
- Cmax (Homo sapiens [14]): 200 ng/mL
- AUC (Plasma): 17 µM·h
- Tmax (Homo sapiens [15]): 2 h
- Ratio AUC (Homo sapiens [16]): 1.1
- CL/F (Homo sapiens [17]): 273 mL/min
